Hits are enriched below; roughly 2.4% of the tested compounds scored in any of these assays.
NR2E3 ag-1: agonists of human NR2E3 nuclear receptor; CHO-S Gal4-NCOR/VP16-NR2E3 two-hybrid, luciferase; inhibition of corepressor binding, % at 3.98 µM; 360,000 tested, 0.35% active;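 active = inhibition above the mean of all tested compounds plus 3 SD, cut at about 70% in these data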;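 also: 0% = DMSO with NR2E3 transfected cells and 100% = cells lacking NR2E3 construct; higher means lower luciferase signal from less NR2E3 corepressor binding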
MPTP inh: inhibitors of mitochondrial permeability transition pore | AID 602449 | isolated mouse mitochondria, Ca2+ swelling absorbance, 30 min | inhibition, % at 10 µM | 360,000 tested, 1.4% active;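 active = inhibition of 50% or more, scaled per plate between neutral and stimulator controls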;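 also: 0% = DMSO wells given calcium and 100% = 1 mM EGTA wells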
NR2E3 ag-2: agonists of human nuclear receptor NR2E3 | Q9Y5X4 | GST-NR2E3/biotin-RetCOR TR-FRET, 1536-well | inhibition of corepressor binding, % at 4.78 µM | 320,000 tested, 0.12% active | AID 2300;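 active = percent inhibition above the cutoff of mean plus 3 SD of all tested compounds, set per screening campaign, cut at about 20% in these data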;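 also: 0% = DMSO wells and 100% = biotin wells as full block of FRET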
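system = GST-tagged NR2E3 plus biotinylated RetCOR corepressor | input = 1.35 nM GST-NR2E3 | also added = 7 nM biotin-RetCOR | schedule = 5 h incubation at 4 °C | measured by = TR-FRET with europium anti-GST and streptavidin-D2, 340 nm excitation | read-out = percent loss of FRET ratio relative to control wells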
aDG glyco up: alpha-DG glycosylation activation | Pro5-aDG cells, alpha-DG glycosylation AlphaScreen (IIH6); 0% Pro5, 100% B10-LARGE cell signal | activation, % at 10 µM | 360,000 tested, 0.22% active | AID 624168;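 active = activation of at least 8% versus controls, or a plate z-score of at least 8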;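 also: Pro5 are CHO cells carrying HIG-tagged alpha-DG that lacks glycosylation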
Jurkat NFkB inh: inhibitors of the PMA/ionomycin-induced NF-kB reporter in Jurkat cells; PMA/ionomycin-induced NF-kB luciferase reporter, luminescence; inhibition, % at 4 µM; 330,000 tested, 0.53% active; AID 435003; in the data active = inhibition above about 50%
697 NFkB inh: lowers PMA/ionomycin-induced NF-kB signal in 697 B cells | 697 B-cell NF-kB luciferase reporter, 16 h | inhibition, % at 4 µM | 330,000 tested, 0.33% active | AID 435022; in the data active = inhibition above about 35%
NR2E3 ag confirm: NR2E3 (human) agonism, confirmation; shares compounds with NR2E3 ag-2; cell-free NR2E3 corepressor release, TR-FRET, 5 h; activation (reported as inhibition), % at 3.98 µM; 360 tested, 39% active; AID 2379; in the data active = activation above about 20%
PPARg-NCOR2 ag: PPARg-NCOR2 interaction agonism, NR2E3 counter-screen | shares compounds with NR2E3 ag-2 | 360 tested, 45% active | TR-FRET PPARg-NCOR2 coregulator interaction, biochemical | inhibition, % at 3.98 µM; in the data active = inhibition above about 20%;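 also: 0% = DMSO vehicle and 100% = wells without protein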
* hit, by the source's call; / = no result shown; ! = a repeat was not active.

SMILES | NR2E3 ag-1 | MPTP inh | NR2E3 ag-2 | aDG glyco up | Jurkat NFkB inh | 697 NFkB inh | NR2E3 ag confirm | PPARg-NCOR2 ag
CC1=NN(c2ccc(C)c(C)c2)C(=O)C1C(c1cccc(O)c1)C1C(=O)N(c2ccc(C)c(C)c2)N=C1C (stereo not given) | 27.9 | 5.6 | 21.1* | 0.0 | 7.0 | 11.2 | -4.0 | 5.9
N#CC1=C(N)SC(N)=C(C#N)C1c1ccoc1 | / | / | 36.1* | / | -34.2 | -3.8 | 23.1* | 27.3*
O=S(=O)(Nc1ccc(O)c2ccccc12)c1cccs1 | 9.4 | 0.2 | 1.2 | 2.7* | -4.2 | 19.2 | / | /
COc1ccccc1CNc1nc(Nc2ccccc2-n2cccn2)c2sccc2n1 | -5.5 | 1.4 | / | 2.3 | / | / | / | /
CCN(CC(=O)Nc1ccccc1OC)C(=O)c1ccc(NC(=O)c2cccs2)cc1 | 17.9 | -2.7 | 2.3 | -0.1 | 18.2 | 12.8 | / | /
O=c1c2oc3ccccc3c2[nH]c(=S)n1-c1ccccc1 | -6.2 | 0.5 | 49.6* | -0.1 | 17.1 | 10.8 | 45.0* | 45.3*
O=C(Nc1ccc(Cl)cc1)c1ccc(-c2ccccn2)s1 | -1.1 | 4.2 | -29.9 | 0.1 | -121.3 | 3.1 | / | /
O=C(NC(=O)c1csnn1)Nc1ccccc1Cl | -30.8 | 1.6 | 1.4 | 0.3 | -4.8 | -38.8 | / | /
Oc1ccc(/C=N/N(c2ccccc2)c2ccccc2)c(O)c1O | -14.6 | 8.1 | 0.1 | -0.2 | -11.6 | -1.4 | / | /
Cc1cccc(NC2=C/C(=N/S(=O)(=O)c3cccs3)c3ccccc3C2=O)c1 | -6.4 | 6.8 | 0.0 | 0.6 | / | / | / | /
Cc1ccccc1S(=O)(=O)N1C[C@H]2CON(C)[C@H]2C[C@H]1c1cccc(-c2ccc(C#N)cc2)c1 | 8.1 | 2.0 | / | 3.7 | / | / | / | /
S=C(NCc1cccs1)Nc1ccccc1Cl | -6.7 | 2.4 | -0.7 | 0.1 | 9.4 | -38.9 | / | /
O=C(/C=C/c1ccccc1)NC(NC(=S)Nc1cccc(O)c1)C(Cl)(Cl)Cl (stereo not given) | -6.5 | 25.0 | -4.7 | 0.2 | -0.4 | -12.3 | / | /
CCCc1cc(=O)oc2c(CNc3ccc(OCC)cc3)c(O)ccc12 | -2.2 | 0.9 | -1.0 | 0.0 | -1.5 | -1.9 | / | /
CCCCOC(=O)CSC1=C(C#N)C(c2ccccc2OCC)C(C#N)C(=O)N1 (stereo not given) | 10.9 | 3.2 | 21.8* | -0.1 | 7.0 | -7.9 | -6.0 | 36.5*
COC(=O)c1cc2n3ccccc3c(C)c(-c3ccccc3)c-2c1C(=O)OC | -12.8 | 0.0 | 59.4* | 0.1 | 7.2 | 12.9 | 63.5* | 62.9*
Cc1nn(CCc2nn[nH]n2)c2nc(-c3ccc(Br)cc3)cc(C(F)(F)F)c12 | 3.9 | 27.3 | 25.3* | 0.0 | -4.6 | -23.9 | 36.9* | 32.7*
Cc1ccc(-c2nnc(SCC(N)=O)nc2-c2ccc(C)cc2)cc1 | -10.7 | -0.6 | 4.5 | 0.0 | 4.5 | -10.3 | / | /
COc1ccc(-n2nc(C(=O)NCC(=O)N(C)Cc3ccccc3)c3ccccc3c2=O)c(OC)c1 | 2.4 | 0.1 | 0.7 | -0.2 | 11.3 | 5.8 | / | /
CSc1nc(Sc2ccccc2Cl)c2ccccc2n1 | -1.9 | 4.8 | 26.5* | 0.5 | 1.2 | 1.2 | 9.8 | 13.4
C/C=C(\C)C(=O)OC1[C@H](OC(C)=O)C2(CO)C(CC1(C)C)C1=CCC3C4(C)CCC(O[C@@H]5O[C@H](C(=O)O)[C@@H](O[C@@H]6O[C@H](CO)[C@@H](O)[C@H](O)[C@H]6O)[C@H](O)[C@H]5O[C@H]5O[C@H](CO)[C@@H](O)[C@H](O)[C@H]5O)[C@](C)(CO)C4CCC3(C)[C@]1(C)C[C@H]2O (stereo not given in full) | 105.8* | -2.5 | / | -0.4 | / | / | / | /
CCc1ccc(NC(=O)C/C(C)=N/NC(=O)COc2ccccc2C)cc1 | -62.3 | 1.3 | 3.6 | 0.0 | -11.3 | -9.7 | / | /
CN(Cc1ccc(Cl)c(Cl)c1)C(c1cc2ccccc2o1)c1nnnn1C(C)(C)C (stereo not given) | -3.6 | 4.3 | / | -0.2 | / | / | / | /
Cc1cc(C)c(S(=O)(=O)/N=C2/C=C(SCC(=O)O)C(=O)c3ccccc32)cc1C | -8.8 | 1.9 | / | 12.0* | 7.5 | 5.0 | / | /
COCCOC(=O)c1[nH]c2c(c1C)C(=O)CC(c1cc(OC)c(OC)c(OC)c1)C2 (stereo not given) | 14.7 | -0.3 | -4.4 | 0.9 | 7.1 | -17.4 | / | /
SMILES | NR2E3 ag-1 | MPTP inh | NR2E3 ag-2 | aDG glyco up | Jurkat NFkB inh | 697 NFkB inh | NR2E3 ag confirm | PPARg-NCOR2 ag
O=C(O)c1cc2ccccc2c2cc(Br)ccc12 | -10.6 | -0.6 | 23.4* | 0.0 | -2.8 | 21.2 | 19.0 | 55.8*
CCOC(=O)CNC(=O)c1cc(-c2ccccn2)nc2c(C)c(Cl)ccc12 | -20.2 | 4.7 | 0.8 | -0.1 | -5.8 | -7.1 | / | /
N#Cc1c(-c2ccco2)c2c([nH]c1=S)CCCC2 | -35.4 | -4.3 | 38.7* | 1.0 | -12.8 | -3.6 | 14.4 | 22.6*
O=C(O)c1ccc2c(c1)C(=O)/C(=C\c1ccco1)C2=O | -24.7 | 2.9 | 38.1* | 0.0 | -0.1 | 5.1 | 10.1 | 26.4*
O=C(COC(=O)c1cc2c(s1)CCC2)Nc1ccc(F)cc1 | 6.9 | 1.9 | -1.6 | -0.6 | 0.1 | 4.6 | / | /
CCCCCn1c(SCC#N)nc2cc(C(=O)NCC3CCCO3)ccc2c1=O (stereo not given) | 3.9 | 2.2 | 21.6* | 0.1 | 8.1 | 0.4 | 1.2 | 6.5
CCc1ccc(S(=O)(=O)/N=C2/C=C(Sc3ncn[nH]3)C(=O)c3ccccc32)cc1 | 99.9* | 7.8 | 5.8 | -0.3 | / | / | / | /
O=C(C1CCC1)N1CCN(c2ccnc3cc(Cl)ccc23)CC1 | 4.2 | 10.6 | 1.0 | 0.2 | 9.1 | 27.2 | / | /
CCN(CC)CCNc1cccc2sc3ccccc3c(=O)c12 | 30.6 | 0.8 | / | -0.1 | / | / | / | /
Brc1cc(Br)c2ncnc(N3CCCCC3)c2c1 | -15.6 | 1.1 | 33.8* | -0.3 | 10.3 | -9.4 | 34.1* | 29.2*
O=C(CSc1nc(Cc2ccccc2)nc2ccccc12)Nc1ccc2c(c1)OCCO2 | 17.6 | 1.9 | 27.6* | 0.0 | -9.9 | 12.0 | -3.6 | 17.1
O=C(/C=C/c1ccccc1)NC(NC(=S)Nc1ccc(C(=O)O)cc1)C(Cl)(Cl)Cl (stereo not given) | 16.8 | 6.4 | -0.5 | -0.1 | 5.2 | -3.5 | / | /
COc1ccc(CNC(=O)C(=O)NCC2CCCN2S(=O)(=O)c2ccccc2)cc1 (stereo not given) | -12.7 | -2.1 | -3.2 | -0.1 | 1.3 | 17.4 | / | /
COC(=O)c1[nH]c2ccc(C)cc2c1NC(=O)CN1CCc2cc(OC)c(OC)cc2C1 | 13.0 | 1.2 | 2.0 | 0.2 | -8.8 | 2.6 | / | /
Cc1cc(N2C(=O)C(O)=C(C(=O)c3cc4ccccc4o3)C2c2cccs2)no1 (stereo not given) | 13.1 | -0.3 | 24.1* | -0.2 | 5.7 | 3.1 | 31.3* | 34.0*
O=C(N/N=C/c1ccc([N+](=O)[O-])o1)c1cc2ccccc2o1 | -16.8 | 4.1 | -3.0 | 3.6* | 21.9 | 15.8 | / | /
CCCCC[n+]1ccn(C2=C([O-])c3ccccc3C(=O)/C2=N\S(=O)(=O)c2ccc(Cl)cc2)c1 | 10.3 | 3.6 | 3.6 | 4.9* | 10.1 | 11.8 | / | /
COc1ccc2nc(C)cc(SCC(=O)Nc3c(C)cc(C)cc3C)c2c1 | -17.5 | 0.8 | 35.9* | 0.4 | 5.5 | -0.8 | -54.8 | -55.3
